An excerpt weighted towards active compounds, which were near 6.1% of everything screened.
DAT uptake mod: modulates human dopamine transporter uptake under cocaine | LLC-PK1 hDAT cells, [14C]-dopamine uptake with cocaine IC80; actives deviate in either direction | B-score at 10 µM | 110,000 tested, 1.3% active | AID 449768;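 active means Z score or B-score, a plate-position-corrected score, falls beyond the plate's 99.7% confidence bounds, in either direction; inactive means both scores lie inside the 99.7% bounds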;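 further: scored against the spread of the other compound wells on the same plate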
Target sequence (Q01959 whole entry, looked up): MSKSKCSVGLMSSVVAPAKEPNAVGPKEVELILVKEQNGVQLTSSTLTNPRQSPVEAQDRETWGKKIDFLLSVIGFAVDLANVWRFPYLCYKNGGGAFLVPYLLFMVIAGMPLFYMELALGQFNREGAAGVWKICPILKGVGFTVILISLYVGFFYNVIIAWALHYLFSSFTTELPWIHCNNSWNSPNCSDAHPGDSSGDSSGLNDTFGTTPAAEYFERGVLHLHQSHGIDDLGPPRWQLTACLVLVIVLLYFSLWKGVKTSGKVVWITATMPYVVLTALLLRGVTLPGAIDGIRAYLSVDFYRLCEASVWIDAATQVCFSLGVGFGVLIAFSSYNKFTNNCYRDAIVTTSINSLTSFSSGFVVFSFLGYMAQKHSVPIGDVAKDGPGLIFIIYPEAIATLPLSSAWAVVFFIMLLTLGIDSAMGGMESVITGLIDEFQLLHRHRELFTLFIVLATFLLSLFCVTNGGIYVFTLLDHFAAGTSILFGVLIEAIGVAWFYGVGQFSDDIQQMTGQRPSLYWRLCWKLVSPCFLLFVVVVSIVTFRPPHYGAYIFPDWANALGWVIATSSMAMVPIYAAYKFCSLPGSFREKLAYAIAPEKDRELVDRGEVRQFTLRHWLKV
Measles CPE: protection of cells from measles virus. protection (pct of control), % at 4 µM. 140,000 tested, 1.5% active. Measles virus-infected cells, CPE protection, absorbance; in the data active means protection mostly above about 24%, no sharp cut-off; inactive means mostly below about 26%
RAM network inh: blocks the yeast RAM network; S. cerevisiae dse1pr::URA3 reporter, 5-FOA growth OD615, 2 d; analog-sensitive cbk1-as2 kinase mutant strain; inhibition, % at 50 µM; 190,000 tested, 1.8% active; AID 868;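 active means inhibition above a set limit, 3 SD over mean compound inhibition, cut at about 8.4% in these data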;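 further: 0% = DMSO-only wells with no growth and 100% = 10 µM 1-NA-PP1 full growth; inhibition rescues growth on 5-FOA so higher OD means more RAM inhibition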
Yeast growth inh: yeast BB579 growth reduction in restrictive medium; inhibition, % at 10 µM; 140,000 tested, 0.51% active; S. cerevisiae BB579 growth, OD615, 48 h;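 active means inhibition above a set limit, 3 SD over the mean compound inhibition, cut at about 44% in these data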
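Test system: DeaD yeast strain BB579 / Buffer or medium: restrictive glucose-based CSMM-D medium / Doses: single 10 µM dose / Schedule: 4 h cell preincubation, 48 h compound exposure, 30 °C humidified / Technique: culture absorbance at 615 nm / Controls: amphotericin B positive control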
Yeast life ext: extends the lifespan of yeast; inhibition of the nicotinamide effect, % at 10 µM; 130,000 tested, 0.68% active; S. cerevisiae growth with nicotinamide, OD615; deaD strain in restrictive glucose medium;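 active means inhibition above a set limit, placed 3 SD over the median of all compounds, cut at about 26% in these data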;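 further: 0% = nicotinamide-treated wells and 100% = cells grown without nicotinamide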
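System: Modified budding yeast, DeaD strain | Buffer or medium: Restrictive glucose medium | Also added: 1.5 mM nicotinamide | Doses: 10 µM single point, 0.25% DMSO | Schedule: 48 h compound exposure at 30 °C, humidified | Detection: Absorbance at 615 nm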
WT yeast gro inh: growth inhibition of WT yeast, mitochondrial fusion screen; 190,000 tested, 2.1% active; mitochondrial fusion phenotypic screen, WT strain; inhibition, % at 10 µM; in the data active means inhibition above about 58%; tested in S. cerevisiae
Starred values were filed as active, the others as inactive; · = no result shown.

SMILES	DAT uptake mod	Measles CPE	RAM network inh	Yeast growth inh	Yeast life ext	WT yeast gro inh
Oc1ccccc1Cn1c(-c2ccccc2O)nc2ccccc21	-0.44	8	1	-2	-7	10
O=C(NCCc1ccccc1)c1ncn[nH]1	0.022	24	2	2	-11	0
CCOC(=O)CNC(=O)CNC(=O)c1ccc(OC)cc1	-1.3	9	0	-13	11	20
Cc1ccc(O)c(C2=Nc3ccccc3N=C(c3cccc([N+](=O)[O-])c3)C2)c1	·	·	1	·	·	5
C=CCN(CC=C)S(=O)(=O)c1ccc2nc(NC(=O)C(C)C)sc2c1	1.5	11	0	-41	76*	18
CCN1CCN(CCNC(=O)c2ccc(/C=C3/Sc4ccccc4N(Cc4cccc(Cl)c4)C3=O)cc2)CC1	·	·	-2	·	·	98*
COc1ccc(NC(=O)N2c3ccccc3CC2C)cc1OC (stereo not given)	0.84	31	1	-46	-23	95*
CCN1/C(=C/c2sc(-c3ccccc3C)c[n+]2C)Sc2ccccc21	·	·	2	·	·	77*
O=C(/C=C/c1ccc(S(=O)(=O)N2CCOCC2)cc1)NCCCn1ccnc1	·	·	2	·	·	1
OC(COc1ccc2ccccc2c1Br)Cn1cnc(-c2ccccc2)c1 (stereo not given)	1.6	1	-2	93*	-14	88*
COc1ccc(CCCc2nnc(SCC(=O)Nc3ccccc3F)o2)cc1	·	·	1	·	·	-2
CCCCCn1c(N2CCC(Cc3ccccc3)CC2)nc2c1c(=O)[nH]c(=O)n2C	1.6	·	·	·	·	88*
COc1cccc(NC(=S)N(CCCN2CCOCC2)C(C)c2cc3ccccc3o2)c1 (stereo not given)	·	·	1	·	·	-8
O=C(Oc1ccccc1C(=O)Nc1ccccc1)c1ccccc1Br	·	1	6	8	-2	38
CC(C)C(=O)N(c1ccc2oc(=O)sc2c1)S(=O)(=O)c1ccccc1	-0.35	19	11*	-42	0	-5
N#CC1=C(N)NC(SCC(=O)c2ccccc2)=C(C#N)C12CCCC2	·	5	11*	-29	2	-11
Cc1ccc(NC(=S)NNC(=O)c2c(Cl)c(C)nn2C)cc1	·	9	0	-61	-5	-2
CC(=O)N1CCN(C(=S)Nc2ccc(SC(F)F)cc2)CC1	·	·	2	·	·	-6
COc1c(F)c(F)c(C(=O)Nc2ccc3oc(-c4ccncc4)nc3c2)c(F)c1F	-0.14	4	8.9*	-14	-11	-5
COc1ccc(-c2ccc(=O)n(Cc3cc(=O)n4ccccc4n3)n2)cc1	1.2	32*	0	-14	-8	8
O=C(Oc1cccc(/C=N/Nc2nc(Nc3ccccc3)nc(N3CCOCC3)n2)c1)c1ccco1	·	19*	2	2	-6	23
CCOc1ccc(C(=O)C[n+]2ccc(C(=O)NCc3ccccc3)cc2)cc1	·	·	0	·	·	0
Cn1c(=O)[nH]c(=O)c2c1nc(N1CCCCCC1)n2CCOc1ccccc1	·	·	2	·	·	-5
CC(C)C(C(=O)Nc1sc2c(c1C#N)CCCCC2)N1C(=O)c2ccccc2C1=O (stereo not given)	-0.38	56*	7	-53	-13	30
CCOC(=O)N1CCC(NC(=O)c2cc3sccc3n2CC)CC1	0.45	13	2	6	-2	0
SMILES	DAT uptake mod	Measles CPE	RAM network inh	Yeast growth inh	Yeast life ext	WT yeast gro inh
COc1ccccc1OCCCCOc1ccccc1C(C)=O	·	6	0	-23	-7	-9
CCOC(=O)C1=C(C)N=C2SCCC(=O)N2C1c1ccc(OC)cc1 (stereo not given)	·	·	0	·	·	-11
COc1ccc(CCNC(=O)CSc2nc3[nH]ncc3c(=O)n2-c2ccc(C)c(Cl)c2)cc1OC	·	·	-1	·	·	15
CC1(C(=O)NCCN2CCOCC2)C=CC2(CCCCC2)N1C(=O)c1ccccc1 (stereo not given)	-0.093	4	1	-47	-4	-4
CC1(C)CC(=O)c2cc(C(=O)O)c(=O)n(-c3ccccc3)c2C1	2.2	14	3	-24	-4	18
CCCCc1ccc(NC(=O)C(C)CC)cc1 (stereo not given)	·	·	-1	·	·	11
NCCOc1cnn(-c2ccccc2Cl)c(=O)c1Cl	·	5	0	-27	3	-6
CN(C)S(=O)(=O)c1cccc2nsnc12	-2*	20	0	-51	-20	-2
Cn1c(NC(=O)c2ccco2)cc(=O)n(C)c1=O	7.9*	12	0	-2	-4	-21
O=C(Nc1ccc2oc(-c3ccccc3)nc2c1)c1cccnc1	0.48	59*	-1	-19	-15	27
Cc1ccc(/C=C/C(=O)C2C(=O)c3ccccc3C2=O)cc1	0.015	1	3	-20	42*	9
CCCNC(=O)OC[C@H]1O[C@H](CCO/N=C(\C)CCN2CCc3nc(-c4ccccc4)c(-c4ccccc4)cc3C2)C=C[C@@H]1Oc1ccc(OC)cc1	·	21	0	-57	32*	2
Cc1cc(C)c(NS(=O)(=O)c2cccc3cccnc23)c(C)c1	·	·	1	·	·	-10
CCC(c1nnc(SCC(=O)N2CC3(C)CC2CC(C)(C)C3)o1)N(C)C (stereo not given)	0.17	48*	3	-26	-2	·
S=c1[nH]nc(-c2ccco2)n1/N=C/c1ccc(Cl)c(Cl)c1	·	3	3	-21	-4	76*
COc1ccccc1C(=O)NCc1ccccc1	-0.42	11	0	-18	·	-15
Cc1c(C(=O)Nc2cccc(N(C)S(C)(=O)=O)c2)cccc1[N+](=O)[O-]	·	·	1	·	·	-8
c1cc2c(cc1Oc1nc(N3CCOCC3)nc(N3CCOCC3)n1)OCO2	0.83	0	0	-20	-2	-9
COc1ccccc1NC(=O)/C(=C/c1cccc([N+](=O)[O-])c1)c1ccccc1	·	12	11*	-14	-3	30
Cc1c(Cl)cccc1NC(=S)N1CCN(S(=O)(=O)c2cccs2)CC1	·	·	3	·	·	7
COc1ccc(Oc2coc3c(CN4CCOCC4)c(O)ccc3c2=O)cc1	-7.4*	3	1	-7	-9	-22
Oc1ccccc1CNc1ccc(OC(F)(F)F)cc1	·	·	0	·	·	22
C=C1CCN([C@@H](CC(C)C)C(=O)NCc2ccco2)S(=O)(=O)c2ccccc21	0.17	·	·	·	·	·
CCOCCn1c(CN2CCCC(C)C2)nc2c1c(=O)n(C)c(=O)n2C (stereo not given)	0.66	·	·	·	·	·
C/C(=N\NC(=O)c1nn(C)c(C)c1Br)c1ccc(NC(=O)c2ccc(C)s2)cc1	·	·	9.2*	·	·	-4
O=C(O)c1cc2ccc3ccccc3c2oc1=O	-0.44	9	-2	64*	·	-11
O=C(NCc1ccccc1)C1=C[C@H](C2CCCCC2)C[C@H](OCCCCO)O1	2.1*	·	·	·	·	·
Cn1c(=O)c2c(nc(SCCN3CCOCC3)n2Cc2cccc3ccccc23)n(C)c1=O	0.045	98*	1	-61	-9	5

Screening data (PubChem)
